Measurements taken from ChEMBL document CHEMBL1125687, “5-Lipoxygenase inhibitors: the synthesis and structure-activity relationships of a series of 1-phenyl-3-pyrazolidinones” (J Med Chem, 1991).

How the values were obtained:
[1] = molecular target: T1, Polyunsaturated fatty acid 5-lipoxygenase (Rattus norvegicus) (UniProt P12527); assay: Compound was evaluated for the inhibition of 5-Lipoxygenase (5-LO) ex vivo; type: functional
T1 sequence (whole entry): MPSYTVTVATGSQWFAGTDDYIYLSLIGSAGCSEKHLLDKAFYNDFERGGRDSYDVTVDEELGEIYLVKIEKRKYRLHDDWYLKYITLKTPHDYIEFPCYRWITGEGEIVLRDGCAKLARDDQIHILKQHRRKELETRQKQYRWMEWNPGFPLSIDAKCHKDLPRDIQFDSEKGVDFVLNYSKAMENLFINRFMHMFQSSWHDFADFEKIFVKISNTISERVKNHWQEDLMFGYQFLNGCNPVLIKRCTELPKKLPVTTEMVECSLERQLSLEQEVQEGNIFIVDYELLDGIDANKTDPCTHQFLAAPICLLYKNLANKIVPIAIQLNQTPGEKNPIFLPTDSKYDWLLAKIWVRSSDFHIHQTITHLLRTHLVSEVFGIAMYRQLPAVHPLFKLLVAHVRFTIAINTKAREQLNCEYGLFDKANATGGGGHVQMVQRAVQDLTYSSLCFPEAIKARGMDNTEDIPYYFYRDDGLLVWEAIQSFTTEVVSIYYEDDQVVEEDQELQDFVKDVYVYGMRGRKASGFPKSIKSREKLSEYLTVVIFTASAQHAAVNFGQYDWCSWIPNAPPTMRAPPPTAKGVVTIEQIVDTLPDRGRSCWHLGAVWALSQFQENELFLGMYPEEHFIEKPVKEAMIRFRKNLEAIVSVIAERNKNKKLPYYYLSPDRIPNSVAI
Method in brief: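 Rats received 0.25% (w/v) carrageenan to induce pleural inflammation. After 3 h, compound or vehicle was given orally, and rats were killed 1 h later. Pleural exudate cells (>95% neutrophils) were stimulated with A23187 for 15 min and stopped with acetonitrile/methanol. After 30 min extraction at room temperature, samples were centrifuged and LTB₄ measured by reverse-phase HPLC. ED₅₀ with 95% confidence limits came from linear dose-response portions, ≥5 animals per dose.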

[2] = Partition coefficient (logP); type: physicochemical; details: octanol/water
[3] = test system: Cavia porcellus; assay: Compound was evaluated for the inhibition of leukotriene-mediated bronchoconstriction in guinea pig (in vivo); type: functional; details: Lung
Method in brief: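 Guinea pigs were immunized with ovalbumin 1 mg plus alum 3 mg and used two weeks later, anesthetized and mechanically ventilated with tracheal pressure monitored. Pretreatment iv: naproxen 10 mg/kg, pyrilamine 3 mg/kg, propranolol 0.1 mg/kg. Compound or vehicle was given orally 1 h before iv ovalbumin challenge (0.3 mg/kg). Percent inhibition was taken from the maximum tracheal pressure rise within 20 min. ED50 with 95% confidence limits came from linear dose-response portions, n≥8 per dose.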

[4] = molecular target: T1, Polyunsaturated fatty acid 5-lipoxygenase (Rattus norvegicus); assay: Compound was evaluated for the inhibition of 5-Lipoxygenase (5-LO) in vitro at 1 uM
[5] = molecular target: T2, Polyunsaturated fatty acid 5-lipoxygenase (Rattus norvegicus, UniProt P12527); assay: In vitro inhibition of rat 5-Lipoxygenase
T2 sequence (P12527 whole entry): T1 sequence (whole entry)
Method in brief: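 Broken-cell assay: homogenized rat basophilic RBL-1 cells preincubated 5 min at 37 °C with compound or vehicle, then given [14C]arachidonic acid. A chloroform extract was run on TLC, and LTB4 and 5-HETE were quantified by radiochromatographic scanning.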

[6] = molecular target: T1, Polyunsaturated fatty acid 5-lipoxygenase (Rattus norvegicus); details: at 1 µM

| Compound | logP [2] | IC50 [5] | further results |
| --- | --- | --- | --- |
| CC(=O)NN(C)c1ccccc1 |  |  | inhibition [4]: < 20% |
| COCC1CN(c2ccccc2)NC1=O (stereo unspecified) | 0.891 | 590 nM | ED50 [1]: 29 mg/kg; ED50 [3]: 25 mg/kg |
| COCCC1CCN(c2ccccc2)NC1=O (stereo unspecified) | 1.09 | 440 nM |  |
| COCCC1CN(c2ccccc2)NC1=O (single isomer, unassigned; (+)) |  | 350 nM |  |
| COCCC1CN(c2ccc(OCc3ccccc3)cc2)NC1=O (stereo unspecified) | 2.22 | 500 nM |  |
| COCCC1CN(c2ccc(Cl)cc2)NC1=O (stereo unspecified) | 1.24 | 250 nM |  |
| CC(C)(O)C1CN(c2ccccc2)NC1=O (stereo unspecified) |  | > 1000 nM | inhibition [6]: 35% |
| O=C1NN(c2ccccc2)CC1Cc1cccs1 (stereo unspecified) | 2.48 | 140 nM |  |
| COCCC1CN(c2ccc(C)cc2)NC1=O (stereo unspecified) | 1.03 |  |  |
| COCCC1CN(c2ccc(O)cc2)NC1=O (stereo unspecified) | -0.14 | 5130 nM |  |
| COCCC1CN(c2ccc(Cl)c(Cl)c2)NC1=O (stereo unspecified) | 1.96 | 190 nM |  |
| COCCC1CN(c2ccccc2)NC1=O (stereo in doubt; 1f) [listing 1 of 2 here] |  |  | ED50 [1]: 43 mg/kg |
| O=C1NN(c2ccccc2)CC1CCO (stereo unspecified) |  | > 1000 nM | inhibition [6]: 35% |
| CCOCCC1CN(c2ccccc2)NC1=O (stereo unspecified) | 1.06 | 150 nM |  |
| NC1=NN(c2cccc(C(F)(F)F)c2)CC1 [BW-755C] |  |  | ED50 [1]: > 300 mg/kg; ED50 [3]: 300 mg/kg |
| CN(C)CCC1CN(c2ccccc2)NC1=O (stereo unspecified) |  | > 1000 nM | inhibition [4]: < 20% |
| COCCC1CN(c2cccc(C(F)(F)F)c2)NC1=O (stereo unspecified) | 1.41 | 220 nM |  |
| COCCC1CN(c2ccccc2)NC1=O (stereo in doubt; 1f) [listing 2 of 2 here] | 0.53 | 480 nM | ED50 [3]: 62 mg/kg |
| O=C1NN(c2ccccc2)CC1C(O)(c1ccccc1)c1ccccc1 (stereo unspecified) |  | < 1000 nM |  |

Now from value to molecule, other results behind:

| logP [2] | IC50 [5] | Compound | further results |
| --- | --- | --- | --- |
| 0.893 |  | O=C1CCN(c2ccccc2)N1 [PHENIDONE] | ED50 [1]: 16 mg/kg; ED50 [3]: 69 mg/kg |
|  | > 1000 nM | COCc1cn(-c2ccccc2)[nH]c1=O |  |
| 1.45 | 530 nM | O=C1CCCN(c2ccccc2)N1 |  |
|  | > 1000 nM | COCCC1C(=O)NN(c2ccccc2)C1(C)C (stereo unspecified) | inhibition [6]: < 20% |
| 0.45 | 1460 nM | COCCC1CN(c2ccc(OC)cc2)NC1=O (stereo unspecified) |  |
| 2.16 | 120 nM | O=C1NN(c2ccccc2)CC1Sc1ccccn1 (stereo unspecified) |  |
| 1.97 | 320 nM | CSC1CN(c2ccccc2)NC1=O (stereo unspecified) |  |
| 1.41 | 670 nM | COCC1(C)CN(c2ccccc2)NC1=O (stereo unspecified) |  |
|  | > 1000 nM | COCCc1cn(-c2ccccc2)[nH]c1=O | inhibition [6]: 35% |
| 1.42 | 280 nM | CCOCC1CN(c2ccccc2)NC1=O (stereo unspecified) |  |
| 0.955 | 520 nM | COCCOCC1CN(c2ccccc2)NC1=O (stereo unspecified) |  |
| 1.95 | 260 nM | CCCOCC1CN(c2ccccc2)NC1=O (stereo unspecified) |  |
| 1.05 | 500 nM | COCCC1C(=O)NN(c2ccccc2)C1C (stereo unspecified) |  |
| 3.63 | 180 nM | O=C1NN(c2ccccc2)CC1SCc1ccccc1 (stereo unspecified) |  |
| 2.5 | 60 nM | CCSC1CN(c2ccccc2)NC1=O (stereo unspecified) | ED50 [1]: 95 mg/kg; ED50 [3]: 92 mg/kg |
|  | 10300 nM | COCCC1CN(c2ccccc2)NC1=O (stereo in doubt; 1f (-)) |  |
|  | > 1000 nM | COCC1CN(c2ccccc2)N(C)C1=O (stereo unspecified) | inhibition [6]: < 20% |
